# Tests used:
# [1] = molecular target: GABA-A receptor; anion channel (Rattus norvegicus) (UniProt O09028+P15431+P18506+P18508+P19969+P20236+P23574+P23576+P28471+P28473+P30191+P62813+P63079+P63138+Q91ZM7+Q9ES14); experiment: Binding to GABA-A receptor complex relative to TBPS binding to picrotoxin convulsant site; assay type: functional
# Outline: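 Rat brain membranes ([…]) with 2 nM [35S]TBPS in 1 M NaCl, 10 mM Tris/HCl pH 7.4, 120 min at 24 °C; drugs added from methanol (≤0.2%, constant). Filtration read-out, nonspecific binding with 2 mM unlabeled TBPS.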
# [2] = molecular target: GABA-A receptor; anion channel; experiment: Displacement of [3H]flunitrazepam from GABA-A benzodiazepine receptor of rat cortical membranes; assay type: cell membranes, Membrane
# [3] = molecular target: GABA A receptor alpha-6/beta-2/gamma-2 (Rattus norvegicus, UniProt P18508+P30191+P63138); experiment: Displacement of [3H]-Ro- 15-4513 from alpha-6 beta2 gamma2 subunits of Rat GABA-A receptor expressed in Sf-9 insect cell membranes
# GABA A receptor alpha-6/beta-2/gamma-2, sequence (P18508 whole entry): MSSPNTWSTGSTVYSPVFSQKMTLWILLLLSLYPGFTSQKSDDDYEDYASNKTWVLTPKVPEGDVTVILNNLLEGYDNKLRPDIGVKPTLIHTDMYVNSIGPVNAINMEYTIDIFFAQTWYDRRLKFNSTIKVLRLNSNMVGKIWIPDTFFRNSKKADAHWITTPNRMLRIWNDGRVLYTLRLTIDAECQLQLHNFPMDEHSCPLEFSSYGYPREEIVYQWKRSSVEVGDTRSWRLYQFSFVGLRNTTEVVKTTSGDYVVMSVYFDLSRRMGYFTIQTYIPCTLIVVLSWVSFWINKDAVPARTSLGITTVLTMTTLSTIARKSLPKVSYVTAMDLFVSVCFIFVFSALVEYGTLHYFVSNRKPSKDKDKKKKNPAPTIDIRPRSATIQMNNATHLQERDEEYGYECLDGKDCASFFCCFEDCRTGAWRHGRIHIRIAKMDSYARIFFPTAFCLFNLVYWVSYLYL
# GABA A receptor alpha-6/beta-2/gamma-2, sequence (P30191 whole entry): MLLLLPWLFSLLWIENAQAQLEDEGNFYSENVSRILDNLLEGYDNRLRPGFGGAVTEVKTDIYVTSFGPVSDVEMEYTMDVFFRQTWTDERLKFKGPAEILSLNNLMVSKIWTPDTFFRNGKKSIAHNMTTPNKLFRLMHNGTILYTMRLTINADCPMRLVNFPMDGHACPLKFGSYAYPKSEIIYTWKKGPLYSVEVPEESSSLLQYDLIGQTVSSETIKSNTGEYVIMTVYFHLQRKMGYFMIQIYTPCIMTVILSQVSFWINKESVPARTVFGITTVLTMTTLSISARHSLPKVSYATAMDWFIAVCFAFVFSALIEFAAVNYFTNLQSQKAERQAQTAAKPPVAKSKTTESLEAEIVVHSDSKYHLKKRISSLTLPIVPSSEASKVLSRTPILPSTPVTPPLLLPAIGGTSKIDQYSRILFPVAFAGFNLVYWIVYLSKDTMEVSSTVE
# GABA A receptor alpha-6/beta-2/gamma-2, sequence (P63138 whole entry): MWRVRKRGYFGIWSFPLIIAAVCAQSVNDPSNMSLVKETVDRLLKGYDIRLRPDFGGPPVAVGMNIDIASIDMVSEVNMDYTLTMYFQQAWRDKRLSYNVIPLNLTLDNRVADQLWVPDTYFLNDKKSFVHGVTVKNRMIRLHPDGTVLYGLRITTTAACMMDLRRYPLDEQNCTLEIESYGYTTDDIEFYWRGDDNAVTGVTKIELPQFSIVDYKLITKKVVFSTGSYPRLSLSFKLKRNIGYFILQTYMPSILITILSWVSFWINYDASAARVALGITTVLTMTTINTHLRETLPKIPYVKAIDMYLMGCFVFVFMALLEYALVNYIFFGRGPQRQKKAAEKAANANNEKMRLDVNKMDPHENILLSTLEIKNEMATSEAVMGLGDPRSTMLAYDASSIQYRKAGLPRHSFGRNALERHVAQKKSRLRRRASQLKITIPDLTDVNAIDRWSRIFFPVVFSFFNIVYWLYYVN
# [4] = molecular target: GABA-A receptor; alpha-1/beta-2/gamma-2 (Homo sapiens) (UniProt P14867+P47870+P18507); experiment: In vitro efficacy for GABA-A alpha-1-beta-2-gamma-2 subtype expressed in A293 cells in Cl- current assay; assay type: functional, cell-based; details: Rattus norvegicus; HEK293
# Outline: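 Stable A293 (human kidney) cells were transfected with α1, β2 and γ2 cDNAs and selected 2 weeks in 1 mg/mL G418; Northern-positive cells were used. Whole-cell patch clamp used a pipette solution of CsCl/EGTA/MgCl2/ATP/Hepes at pH 7.3 and an external normal saline at pH 7.2. GABA with or without drug was applied by U-tube for 10 s. Holding potential was -60 mV, room temperature.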
# [5] = molecular target: GABA A receptor alpha-6/beta-2/gamma-2 (Rattus norvegicus) (UniProt P18508+P30191+P63138); experiment: Displacement of [3H]-Ro- 15-4513 from alpha-6 beta2 gamma2 subunits of Rat GABA-A receptor expressed in Sf-9 insect cell membrane
# Outline: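 Sf-9 cells co-infected with baculoviruses for α6, β2 and γ2 subunits at an MOI of 3 pfu and harvested at 60 h. Membranes were made by homogenising in normal saline, then spun at 1000g and 40000g. Binding used 6 nM [3H]Ro 15-4513 with varying test ligand concentrations in normal saline, 60 min at 4 °C. Bound label was separated on glass-fibre filters and counted by scintillation.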
SMILES,Ratio [1],Ki [2],Ki [3],Activity [4],inhibition [5]
O=C1COc2cccc3c2N1Cc1c(-c2noc(C4CC4)n2)ncn1-3,0.35,2 nM,–,–,–
CN(C)C(=O)N1Cc2c(-c3noc(C4CC4)n3)ncn2-c2ccccc21 [PNU-91571],0.69,–,13.2 nM,0.68,–
CN1C(=O)CN=C(c2ccccc2)c2cc(Cl)ccc21 [DIAZEPAM],–,–,–,1,–
O=C1CCC2c3c(-c4noc(C5CC5)n4)ncn3-c3ccccc3N12 (stereo unspecified),1.15,–,13.2 nM,0.29,–
O=C1OCc2cccc3c2N1Cc1c(-c2noc(C4CC4)n2)ncn1-3,0.52,21 nM,> 589 nM,0.35,14.3%
CC(C)(C)OC(=O)N1CC(=O)N2Cc3c(-c4noc(C5CC5)n4)ncn3-c3cccc1c32,0.63,579 nM,> 589 nM,0.6,13.5%
CN1Cc2cccc3c2N(Cc2c(-c4noc(C5CC5)n4)ncn2-3)C1=O,0.08,3.7 nM,> 589 nM,0.5,16.3%
O=C1CNc2cccc3c2N1Cc1c(-c2noc(C4CC4)n2)ncn1-3,0.58,19 nM,> 589 nM,0.39,14.7%
CC1(C)CC(=O)N2Cc3c(-c4noc(C5CC5)n4)ncn3-c3cccc1c32,0.75,9.9 nM,> 589 nM,1.1,35%
O=C1CC(c2ccccc2)c2cccc3c2N1Cc1c(-c2noc(C4CC4)n2)ncn1-3 (stereo unspecified),0.88,25 nM,> 589 nM,0.88,13.6%
COn1c(=O)n2c3c(cccc31)-n1cnc(-c3noc(C4CC4)n3)c1C2,0.68,7.3 nM,> 589 nM,0.73,36.4%
O=C1CCc2cccc3c2N1Cc1c(-c2noc(C4CC4)n2)ncn1-3,0.09,2.6 nM,> 589 nM,0.07,0%
CC(C)n1c(=O)c2c(-c3noc(C4CC4)n3)ncn2c2ccccc21 [PANADIPLON],–,–,603 nM,0.04,–
CC(C)N1Cc2cccc3c2N(Cc2c(-c4noc(C5CC5)n4)ncn2-3)C1=O,0.41,1.2 nM,> 589 nM,0.65,20.9%
